Arr AP2 block – human beta-arrestin and AP2 interaction inhibition; FITC-arrestin peptide / GST-AP2 beads, flow cytometry; AP2 beta2 appendage carries R879A mutation; inhibition, % at 10 µM; 340,000 tested, 0.31% active; AID 504490;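 active = inhibition above a set limit, near 3 SD of compounds lacking own fluorescence, cut at about 54% in these data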
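System: GST-tagged AP2 beta2-adaptin appendage (R879A) on 4 µm glutathione beads / Reagent: FITC-arrestin peptide, 50 nM / Detection: HyperCyt-sampled flow cytometry, FL1 channel, ex 488/em 535 nm / Timing: 12 min plus 1 h, RT / Buffer or medium: PBS plus Tween 20 (0.05%) and BSA (0.1%)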
DSG3 Ab inh – blocks pemphigus antibody binding to human desmoglein-3; DSG3-coupled beads, scFv-anti-DSG3-GFP binding, flow cytometry; hits give low values; binding (percent of control), % at 10 µM; 310,000 tested, 0.48% active; AID 588358;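 active = binding more than 3 SD below its plate's average and above zero; inconclusive = below that plate limit but binding exactly zero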;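 also: hits lower antibody fragment binding to DSG3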
Target sequence (P32926 whole entry, looked up, the tested form may be a part): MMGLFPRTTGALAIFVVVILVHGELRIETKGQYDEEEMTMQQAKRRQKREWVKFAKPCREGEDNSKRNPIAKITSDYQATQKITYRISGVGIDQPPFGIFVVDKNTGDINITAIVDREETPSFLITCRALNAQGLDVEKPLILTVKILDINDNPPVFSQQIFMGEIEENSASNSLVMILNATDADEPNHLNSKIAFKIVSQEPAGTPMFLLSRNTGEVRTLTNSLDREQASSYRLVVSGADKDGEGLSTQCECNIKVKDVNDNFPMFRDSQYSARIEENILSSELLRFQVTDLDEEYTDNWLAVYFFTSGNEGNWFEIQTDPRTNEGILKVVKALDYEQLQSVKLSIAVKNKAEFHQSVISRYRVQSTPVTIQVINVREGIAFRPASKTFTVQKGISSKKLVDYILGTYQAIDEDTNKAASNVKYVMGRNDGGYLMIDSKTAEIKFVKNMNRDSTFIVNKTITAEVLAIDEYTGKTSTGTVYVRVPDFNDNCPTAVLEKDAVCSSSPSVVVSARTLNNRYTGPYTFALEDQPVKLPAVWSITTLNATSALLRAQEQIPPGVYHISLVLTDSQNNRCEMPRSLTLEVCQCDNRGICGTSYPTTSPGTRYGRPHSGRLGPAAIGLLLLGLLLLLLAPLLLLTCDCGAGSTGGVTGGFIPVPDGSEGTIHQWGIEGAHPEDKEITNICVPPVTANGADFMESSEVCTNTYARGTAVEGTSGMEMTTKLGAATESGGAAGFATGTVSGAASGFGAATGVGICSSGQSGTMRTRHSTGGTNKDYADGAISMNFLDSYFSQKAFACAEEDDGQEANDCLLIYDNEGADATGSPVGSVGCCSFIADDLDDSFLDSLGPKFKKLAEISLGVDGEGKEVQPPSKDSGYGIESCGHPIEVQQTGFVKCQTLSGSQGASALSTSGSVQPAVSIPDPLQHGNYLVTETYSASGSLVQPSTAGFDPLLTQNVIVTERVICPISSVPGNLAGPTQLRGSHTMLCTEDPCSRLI
GSH fluor – GSH bead compound fluorescence profile. GSH beads flow cytometry, compound fluorescence 488/530 nm; hits give high values. fluorescence (KMESF) at 10 µM. AID 1776. 190,000 tested, 0.25% active; in the data active = fluorescence above about 89;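 also: glutathione beads carrying GST-tagged Bcl family fusion proteins plus one bare bead set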
Avidin bead fluor – compound fluoresces at 488/530 nm on avidin beads. compound fluorescence 488/530 nm, flow cytometry; hits give high values. fluorescence (KMESF) at 10 µM. AID 1775. 220,000 tested, 0.38% active; in the data active = fluorescence above about 47
Hits are given with their value; i = inactive; ? = inconclusive; nt = not tested or not shown. A selection: hits, their analogues and other compounds. The true share with any hit is near 1.1%.

SMILES	Arr AP2 block	DSG3 Ab inh	GSH fluor	Avidin bead fluor
Cc1ccc(C(=O)O)cc1NC(=O)c1cccs1	i	nt	95	i
O=C(Nc1ccc(S(=O)(=O)NCc2ccco2)cc1)c1ccncc1	i	i	i	i
COC(=O)c1ccc(C2C(Oc3ccccc3)C(=O)N2CCc2ccc(F)cc2)cc1 (stereo not given)	i	i	i	61
O=C(NC(=S)NN1CCCCC1c1cccnc1)c1ccc(Cl)cc1Cl (stereo not given)	i	i	nt	i
CCOC(=O)C1=C(c2ccccc2)O/C(=C(\C(=O)OC)C(F)(F)F)S1	i	i	i	i
Cn1c(=O)[nH]c(=O)c2[nH]c(NCCCN3CCOCC3)nc21	i	i	i	48
O=[N+]([O-])c1ccc(Cl)c(S(=O)(=O)Nc2cccc(S(=O)(=O)NC3=NCCC3)c2)c1	i	i	nt	nt
COc1ccc(NC(=O)CSc2ccc(NC(C)=O)cc2)cc1S(=O)(=O)N1CCCCC1	i	i	i	74
O=C(Nc1nnc(C2CC2)s1)c1cc(S(=O)(=O)N2CCCCC2)ccc1N1CCOCC1	i	i	nt	i
O=C(Nc1cccc([N+](=O)[O-])c1)c1ccccc1	i	i	nt	i
COc1ccc(/C=N/NC(=O)c2nn(-c3ccc(Cl)cc3)c(=O)c3c(N)scc23)cc1	i	82	i	i
CCN1CCN(C(=O)c2[nH]c3ccc(OC)cc3c2C)CC1	i	i	nt	nt
Cc1ccc(CS(=O)Cc2ccc(C(=O)NCc3ccc(OC(C)C)cc3)o2)cc1 (stereo not given)	i	nt	nt	nt
O=C1N[C@H]2CC=C[C@H]2N(Cc2cccs2)c2ccccc21	i	i	nt	nt
O=C(N/N=C/c1ccc(-c2ccccc2[N+](=O)[O-])o1)c1cncc(Br)c1	i	i	i	83
CCOc1ccc(N2CC(NC(=O)c3cccc4ccccc34)CC2=O)cc1 (stereo not given)	i	i	nt	nt
COc1ccc(-c2nn(-c3ccccc3)cc2C(=O)N2CCN(C(=O)c3ccco3)CC2)cc1	i	nt	nt	nt
Cc1cccc(OCc2nnc(SCC(=O)c3ccccc3)o2)c1	i	nt	i	64
CN1CCN(c2ccc(Cl)cc2NC(=O)C2COc3ccccc3O2)CC1 (stereo not given)	i	i	264	i
CCC(=O)Nc1cccc(C2=NOC3(C2)C[C@H](C(N)=O)N(C(=O)CC#N)C3)c1 (stereo not given in full)	i	i	nt	i
Cc1cccc(NC(=O)COC(=O)C2C3CC4OC(=O)C2C4C3)c1C (stereo not given)	i	57.0	nt	nt
Cn1c(SCC(=O)NC2CCCCC2)nnc1-c1cc2cc(Cl)ccc2o1	i	63.6	i	i
CCOC(=O)c1[nH]c2ccccc2c1NC(=O)CCN1CCN(C(=O)OCC)CC1	i	i	i	132
CC(C)c1ccc(N(CC(=O)NCc2ccco2)C(=O)CCC(=O)Nc2nccs2)cc1	i	-39	nt	nt
COc1ccc(-n2c(SCC(=O)Nc3cc(C)on3)nc3c([nH]c4ccccc43)c2=O)cc1	i	-8.2	i	i
SMILES	Arr AP2 block	DSG3 Ab inh	GSH fluor	Avidin bead fluor
S=C(Nc1cccc2ccccc12)NN1CCOCC1	i	i	i	47
C=C(C)C(=O)Nc1cccc(C2=NOC3(C2)C[C@@H](C(N)=O)N(C(=O)c2ccc(OC)cc2)C3)c1 (stereo not given in full)	i	69	nt	i
CCOC(=O)c1[nH]c2ccccc2c1NC(=O)CCN1CC(C)OC(C)C1 (stereo not given)	i	nt	i	i
COc1ccc(CC(=O)NCc2ccccc2F)cc1S(=O)(=O)N1CCOCC1	nt	i	nt	nt
CCCOc1ccc(-c2nnn(CC(=O)OCC)n2)cc1	i	i	i	i
CCn1c2ccccc2c2cc(NC(C)=O)ccc21	i	?	i	i
Cc1ccc(C)c(NC(=O)CSc2ncnc3nc[nH]c23)c1	i	nt	i	i
CN(CC(=O)Nc1ccccc1Cl)C(=O)COC(=O)C1CC1	i	i	nt	nt
Cc1nc([N+](=O)[O-])c(Br)n1CC(=O)c1ccccc1	i	nt	i	i
CCOc1ccc(-c2nnc(-c3ccco3)o2)cc1OCC	i	i	i	i
CC(C)CCn1c(SCC(=O)NC2CCS(=O)(=O)C2)nc2cc(Cl)ccc2c1=O (stereo not given)	i	i	nt	nt
CCCCOc1ccc(/C=N/NC(=S)Nc2cccc(C)c2C)cc1	i	2.8	i	i
COc1ccc(OCCC(=O)OCC(=O)NCc2ccco2)cc1	i	nt	259	i
CCOC(=O)c1[nH]c2ccccc2c1NC(=O)C(CC)CC	i	-14	i	i
Cc1cc(NNC(=O)c2cccc(C(F)(F)F)c2)nc2c1c(C)nn2C	i	nt	nt	i
COc1cccc(C(=O)Nc2c(F)c(F)c(F)c(F)c2F)c1	i	i	i	i
Cc1cccc(NC(=O)CSc2ncnc3nc[nH]c23)c1C	i	37	i	i
CCOC(=O)C(Cc1ccccc1)NC(=O)CCc1c(C)nc2ncnn2c1C (stereo not given)	i	nt	i	i
O=C(Cn1nc(-c2ccccc2)ccc1=O)N1CCCCC1	i	i	nt	nt
O=C(N/N=C1/C(=O)c2cccc3cccc1c23)c1ccc(Cl)cc1	i	61.5	i	i
COCCN(C(=O)CCC(=O)Nc1cccnc1)C(C(=O)NC1CCCCC1)c1ccccc1 (stereo not given)	i	82	i	i
C[C@@H](OC(=O)N(C)Cc1ccccc1)[C@H]1O[C@]2(C)CCCC[C@H]1O2	i	i	nt	nt
COc1ccc(NC(=O)CCC(=O)OC(C(=O)c2ccccc2)c2ccccc2)cc1 (stereo not given)	i	i	i	55
Cc1ccsc1C(=O)NNC(=O)COc1ccccc1Cl	i	-0.8	nt	nt
Cc1ccc(C(=O)NCC(=O)Nc2ncccc2C)s1	i	i	nt	nt
SMILES	Arr AP2 block	DSG3 Ab inh	GSH fluor	Avidin bead fluor
COc1ccc(OC)c(C2C=C(c3ccc(C)c(C)c3)Nc3nnnn32)c1 (stereo not given)	i	i	i	51
COC(=O)c1cc(Br)c(=O)n(CCc2ccc(F)cc2)c1	i	i	i	i
COc1ccc(C)c2sc(NC(=O)C3=COCCO3)nc12	i	i	i	175
Cc1sc2ncn(CC(=O)NCCCN3CCC(C)CC3)c(=O)c2c1S(=O)(=O)N1CCC(C)CC1	i	nt	nt	nt
O=S(=O)(Nc1ccc(Cl)cn1)c1cccs1	i	i	nt	nt
COc1cccc(C(=O)Nc2c(C)n[nH]c2C)c1	i	i	i	55
Cc1ccnc2nc(C(=O)NC3=NCCS3)nn12	i	nt	i	i
N#Cc1ccc2sn(-c3ccccc3)c(=O)c2c1	nt	41	nt	nt
O=C1CN(C(=O)COC(=O)c2ccc(C(F)(F)F)cc2)c2ccccc2N1	i	nt	nt	nt
CC(=O)Nc1ccc2sn(-c3ccccc3)c(=O)c2c1	nt	49	nt	nt
S=C(Nc1cccc2ccccc12)NN1CCCCCC1	i	i	nt	nt
CS(=O)(=O)c1ccc2nc(NC(=O)Nc3ccccc3F)sc2c1	i	88	nt	nt
CCCCOc1ccc(/C=N/NC(=S)Nc2cc(C)ccc2C)cc1	i	i	i	i
CN(CC(=O)Nc1ccccc1Cl)C(=O)COC(=O)/C=C/c1cccc(C(F)(F)F)c1	i	i	nt	nt
O=C(CCCCC(=O)NCCCc1ccccc1)NCCCc1ccccc1	i	i	nt	nt
Cc1ccc(NC(=O)c2ccc(S(=O)(=O)NCc3ccco3)cc2)cc1	i	-4.6	nt	nt

Screening results: PubChem BioAssay, NMMLSC
